Experimental data from different studies.
Target: MAP kinase-interacting serine/threonine-protein kinase 2 (MKNK2, Homo sapiens, UniProt Q9HBH9)

Compound | test | setting | endpoint | result
C1=C/COCc2cc(ccc2OCCN2CCCC2)Nc2nccc(n2)-c2cccc(c2)COC/1 | binding | 0.1 µM | remaining binding | 59%
COc1ccc2oc(-c3ccc4nc(N)oc4c3)c/c(=N\c3ccccc3NC(=O)CCN)c2c1 | binding | 1 µM | remaining binding | 93%
CC(C)S(=O)(=O)c1ccc2nccc(Nc3ccc4sc(C5CCCC5)nc4c3)c2c1 | enzyme activity, inhibitor | 1 µM | activity vs control | 101%
Cc1ccc(NC(=O)c2ccnc(C(F)(F)F)c2)cc1-c1cc(OCCO)nc(N2CCOCC2)c1 | binding, competition with immobilised ligand | 1 µM | remaining binding | 79%
N#Cc1ccc(NC(=O)Nc2ccccc2)cc1 | cell-free assay, competition with immobilised ligand | 25 µM | remaining binding | 46%
CO[C@@H]1[C@H](N(C)C(=O)c2ccccc2)C[C@H]2O[C@]1(C)n1c3ccccc3c3c4c(c5c6ccccc6n2c5c31)C(=O)NC4 | enzyme activity, inhibitor | 1 µM | inhibition | 30%
CCCCC(=O)Nc1ccc(-c2ccc3ncn(CCC)c(=O)c3c2)cn1 | binding, competition with immobilised ligand | 0.5 µM | remaining binding | 100%
C=CC(=O)N1CCC([C@@H]2CCNc3c(C(N)=O)c(-c4ccc(Oc5ccccc5)cc4)nn32)CC1 | enzyme activity, inhibitor | 1 µM | inhibition | 22%
CN1CCN(C(=O)c2ccc(NC(=O)Nc3ccc(N(C)c4ccnc(Nc5ccc(CS(C)(=O)=O)cc5)n4)cc3)cc2)CC1 | binding, competition with immobilised ligand | 1 µM | remaining binding | 4.2%
